From ChEMBL document CHEMBL2331457, “Synthesis and biological evaluation of 2-(arylethynyl)quinoline derivatives as mGluR5 antagonists for the treatment of neuropathic pain” (Bioorg Med Chem Lett, 2013) come the findings set out here.

The target of data set [1] is T1, Metabotropic glutamate receptor 5 (Homo sapiens, UniProt P41594). Description: Antagonist activity at human mGluR5 expressed in HEK293 cells assessed as inhibition of L-glutamate-induced calcium mobilization at 1 uM by FDSS6000 assay. It counts as functional, cell-based. In short, it runs like this: (§1)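 HEK cells stably expressing mGluR5, grown in DMEM with 10% FBS, penicillin, streptomycin and puromycin (10 µg/mL) at 37 °C, 5% CO₂. Cells seeded at 40,000/well, incubated 18 h, then loaded with Calcium-5 dye. In the FDSS6000 fluorescence assay, receptor activated with L-glutamate in HBSS in the presence of various concentrations of test compound. Read-out is inhibition of the Ca²⁺ signal.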
Target sequence in this assay (P41594 21-1212 limits assumed): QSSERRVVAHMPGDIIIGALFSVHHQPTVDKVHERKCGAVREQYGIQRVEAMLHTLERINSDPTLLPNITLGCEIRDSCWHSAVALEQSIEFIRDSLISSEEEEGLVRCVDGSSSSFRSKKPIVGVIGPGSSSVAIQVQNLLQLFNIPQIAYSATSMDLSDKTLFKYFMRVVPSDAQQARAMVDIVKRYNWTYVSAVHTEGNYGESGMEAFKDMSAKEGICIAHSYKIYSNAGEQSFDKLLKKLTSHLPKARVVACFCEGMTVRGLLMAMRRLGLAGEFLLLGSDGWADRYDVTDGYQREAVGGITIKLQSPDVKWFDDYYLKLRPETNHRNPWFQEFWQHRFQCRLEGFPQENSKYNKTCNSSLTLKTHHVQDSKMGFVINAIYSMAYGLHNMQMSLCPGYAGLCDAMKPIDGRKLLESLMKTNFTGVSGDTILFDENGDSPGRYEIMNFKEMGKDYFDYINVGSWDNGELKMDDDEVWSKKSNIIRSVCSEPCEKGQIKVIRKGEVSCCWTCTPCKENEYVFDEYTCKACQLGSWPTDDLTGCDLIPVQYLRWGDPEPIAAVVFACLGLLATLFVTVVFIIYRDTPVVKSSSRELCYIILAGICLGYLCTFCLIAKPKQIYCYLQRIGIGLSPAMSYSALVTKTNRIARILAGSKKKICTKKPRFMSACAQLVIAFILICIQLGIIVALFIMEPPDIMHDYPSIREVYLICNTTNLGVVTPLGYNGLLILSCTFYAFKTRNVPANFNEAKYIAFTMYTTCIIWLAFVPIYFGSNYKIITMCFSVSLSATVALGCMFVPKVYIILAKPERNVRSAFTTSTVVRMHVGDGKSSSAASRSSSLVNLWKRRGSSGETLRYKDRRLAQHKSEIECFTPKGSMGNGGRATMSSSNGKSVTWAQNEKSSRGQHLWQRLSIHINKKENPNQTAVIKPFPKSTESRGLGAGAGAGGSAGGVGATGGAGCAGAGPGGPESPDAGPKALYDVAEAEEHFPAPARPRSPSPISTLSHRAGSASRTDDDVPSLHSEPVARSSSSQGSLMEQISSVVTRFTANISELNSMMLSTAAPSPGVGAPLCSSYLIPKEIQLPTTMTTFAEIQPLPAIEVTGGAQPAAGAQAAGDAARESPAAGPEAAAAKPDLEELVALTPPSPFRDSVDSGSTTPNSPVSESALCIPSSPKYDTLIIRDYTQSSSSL

In data set [2] the target is T1, Metabotropic glutamate receptor 5. Nature of the data set: Antagonist activity at human mGluR5 expressed in HEK293 cells assessed as inhibition of L-glutamate-induced calcium mobilization at 10 uM by FDSS6000 assay. It counts as functional, cell-based. In short, it runs like this: as §1
Target sequence in this assay (P41594 21-1212 limits assumed): as above
(In general: Calcium assays in cells follow changes in intracellular calcium, usually with a dye or a luminescent sensor.)

In the next data set the target is CYP2C9 (Homo sapiens, UniProt P11712). Description: Inhibition of CYP2C9 (unknown origin) assessed as residual activity at 10 uM. It counts as ADME. Conditions: read-out: Activity. The method, boiled down:
(§2)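 CYP2D6, CYP2C9 and CYP3A4 each tested with compound at 10 µM; read-out is percent enzyme activity remaining.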

Another data set addresses CYP2D6 (Homo sapiens, UniProt P10635). Nature of the data set: Inhibition of CYP2D6 (unknown origin) assessed as residual activity at 10 uM. Type of data set: ADME. Conditions: read-out: Activity. In short, it runs like this:
as §2

The nature of data set [3]: Metabolic stability in human liver microsomes assessed as compound remaining at 1 uM after 30 mins. It counts as ADME, Microsome. Conditions: read-out: Stability. In short, it runs like this:
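Compound at 1 µM incubated with human liver microsomes for 30 min; read-out is percent of parent remaining.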

The target in another data set is CYP3A4 (Homo sapiens, UniProt P08684). Nature of the data set: Inhibition of CYP3A4 (unknown origin) assessed as residual activity at 10 uM. Type of data set: ADME. Conditions: read-out: Activity. In short, it runs like this:
as §2

Data set [4] has as its system Rattus norvegicus. Nature of the data set: Antiallodynic activity in rat spinal nerve ligation model of neuropathic pain assessed as reduction of mechanical allodynia at 100 mg/kg, po after 5 hrs. It counts as functional, organism-based. On the set-up: dose 100 mg/kg. In short, it runs like this: (§3)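 Rat SNL model: tight ligation of L5 spinal nerve distal to DRG. Mechanical and cold allodynia were tested 1 day before and 14 days after surgery, then given orally, and retested at 1, 3 and 5 h. Mechanical allodynia used the wire-mesh-floor method, cold allodynia was scored as %MPE. Gabapentin was the reference (n = 4), test n = 5. Paired t-test versus pre-dose.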

Data set [5] can be described thus: Oral bioavailability in rat at 10 mg/kg. Type of data set: ADME, organism-based. To be noted: in vivo. The method, boiled down:
(§4)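 Rat plasma pharmacokinetics after a 10 mg/kg dose, intravenous (n = 4) or oral (n = 3); mean parameters reported.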

Data set [6] has as its system Rattus norvegicus. Description: Antiallodynic activity in rat spinal nerve ligation model of neuropathic pain assessed as reduction of cold allodynia at 100 mg/kg, po after 3 hrs. Type of data set: functional, organism-based. On the set-up: dose 100 mg/kg. In short, it runs like this:
as §3

A short description of data set [7]: Half life in rat at 10 mg/kg, iv. It counts as ADME, organism-based. Details: dose 10 mg/kg, route intravenous. To be noted: in vivo. In short, it runs like this: as §4
The nature of data set [8]: Clearance in rat at 10 mg/kg, iv. It counts as ADME, organism-based. On the set-up: dose 10 mg/kg, route intravenous. To be noted: in vivo. The method, boiled down: as §4
A short description of data set [9]: Cmax in rat at 10 mg/kg, po. Type of data set: ADME, organism-based. On the set-up: dose 10 mg/kg, route oral. Conditions: in vivo. The method, boiled down:
(§5)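 Rat plasma pharmacokinetics after a single oral dose of 10 mg/kg. The group size was n = 3 rats, and the reported values are group means.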

Data set [10] in a line: Tmax in rat at 10 mg/kg, po. It counts as ADME, organism-based. Conditions: in vivo. On the set-up: dose 10 mg/kg, route oral. The method, boiled down: as §5
Data set [11] in a line: Half life in rat at 10 mg/kg, po. Type of data set: ADME, organism-based. On the set-up: dose 10 mg/kg, route oral. To be noted: in vivo. The method, boiled down:
as §4

Data set [12] in a line: Apparent volume of distribution at steady state in rat at 10 mg/kg, iv. To be noted: in vivo, read-out: Vdss(app). On the set-up: dose 10 mg/kg, route intravenous. Type of data set: ADME, organism-based. In short, it runs like this: as §4
Data set [13] concerns the target T1, Metabotropic glutamate receptor 5. Nature of the data set: Antagonist activity at human mGluR5 expressed in HEK293 cells assessed as inhibition of L-glutamate-induced calcium mobilization by FDSS6000 assay.
Target sequence in this assay (P41594 whole entry): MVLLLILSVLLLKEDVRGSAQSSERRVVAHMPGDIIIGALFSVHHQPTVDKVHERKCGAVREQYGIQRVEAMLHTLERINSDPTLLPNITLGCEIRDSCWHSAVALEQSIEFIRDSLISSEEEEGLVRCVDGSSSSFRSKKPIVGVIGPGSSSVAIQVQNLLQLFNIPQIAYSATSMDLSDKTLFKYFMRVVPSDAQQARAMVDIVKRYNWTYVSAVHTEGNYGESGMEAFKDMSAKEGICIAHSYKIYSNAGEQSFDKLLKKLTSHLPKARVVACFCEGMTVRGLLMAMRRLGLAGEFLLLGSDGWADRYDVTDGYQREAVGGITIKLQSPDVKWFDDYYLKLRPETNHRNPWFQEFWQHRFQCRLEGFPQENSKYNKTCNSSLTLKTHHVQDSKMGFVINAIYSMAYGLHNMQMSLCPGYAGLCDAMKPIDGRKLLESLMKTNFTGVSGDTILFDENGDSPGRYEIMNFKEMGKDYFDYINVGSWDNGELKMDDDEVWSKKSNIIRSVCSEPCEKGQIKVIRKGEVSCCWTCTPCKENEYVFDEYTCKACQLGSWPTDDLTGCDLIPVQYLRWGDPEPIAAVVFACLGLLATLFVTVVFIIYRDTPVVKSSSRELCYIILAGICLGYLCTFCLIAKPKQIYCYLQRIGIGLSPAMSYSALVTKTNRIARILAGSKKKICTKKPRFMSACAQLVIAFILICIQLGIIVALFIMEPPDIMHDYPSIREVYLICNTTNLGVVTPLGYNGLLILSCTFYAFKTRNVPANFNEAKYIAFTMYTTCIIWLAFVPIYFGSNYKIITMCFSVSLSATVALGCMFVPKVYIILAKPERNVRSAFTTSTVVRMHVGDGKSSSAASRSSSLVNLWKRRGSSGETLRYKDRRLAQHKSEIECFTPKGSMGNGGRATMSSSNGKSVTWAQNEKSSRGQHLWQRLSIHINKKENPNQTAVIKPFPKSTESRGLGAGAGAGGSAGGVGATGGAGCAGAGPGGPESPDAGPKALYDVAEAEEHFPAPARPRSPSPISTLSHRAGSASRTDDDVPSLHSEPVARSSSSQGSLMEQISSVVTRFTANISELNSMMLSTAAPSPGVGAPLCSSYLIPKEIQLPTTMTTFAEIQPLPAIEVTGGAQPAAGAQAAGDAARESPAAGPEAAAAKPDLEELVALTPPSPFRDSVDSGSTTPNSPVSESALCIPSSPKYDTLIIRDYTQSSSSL
Data set [14] deals with Voltage-gated inwardly rectifying potassium channel KCNH2 (Homo sapiens, UniProt Q12809).

Active and inactive are the calls of the source. The rule behind the calls is not given here.

The inhibition is the relative decrease from the control value, in per cent. Usually bioavailability stands for the share of a dose that reaches the circulation, judged against a reference dose that is usually intravenous. A word on the half-life: it is how long it takes for the measured level to halve. One may read the clearance as the rate of elimination divided by the concentration. A low value points to a low capacity for elimination. The Cmax is the peak of the concentration-time curve. As usually defined, the Tmax is the time at which the peak concentration occurs. As a reminder, the IC50 is the concentration needed to halve the response being measured.

Chain of CYP2D6 (P10635 whole entry): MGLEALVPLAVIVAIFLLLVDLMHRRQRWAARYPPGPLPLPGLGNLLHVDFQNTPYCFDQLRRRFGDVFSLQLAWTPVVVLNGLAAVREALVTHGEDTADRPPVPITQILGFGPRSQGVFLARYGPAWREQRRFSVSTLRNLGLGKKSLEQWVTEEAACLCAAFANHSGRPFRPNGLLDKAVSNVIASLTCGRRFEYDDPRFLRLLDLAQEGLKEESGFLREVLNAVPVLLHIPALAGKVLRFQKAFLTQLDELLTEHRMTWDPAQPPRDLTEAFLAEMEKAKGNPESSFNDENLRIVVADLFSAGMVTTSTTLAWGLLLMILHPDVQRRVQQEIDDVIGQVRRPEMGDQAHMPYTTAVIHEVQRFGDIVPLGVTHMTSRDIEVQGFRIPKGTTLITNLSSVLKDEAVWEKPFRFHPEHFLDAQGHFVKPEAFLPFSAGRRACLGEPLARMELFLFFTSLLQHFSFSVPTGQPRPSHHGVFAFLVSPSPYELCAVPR
Chain of CYP2C9 (P11712 whole entry): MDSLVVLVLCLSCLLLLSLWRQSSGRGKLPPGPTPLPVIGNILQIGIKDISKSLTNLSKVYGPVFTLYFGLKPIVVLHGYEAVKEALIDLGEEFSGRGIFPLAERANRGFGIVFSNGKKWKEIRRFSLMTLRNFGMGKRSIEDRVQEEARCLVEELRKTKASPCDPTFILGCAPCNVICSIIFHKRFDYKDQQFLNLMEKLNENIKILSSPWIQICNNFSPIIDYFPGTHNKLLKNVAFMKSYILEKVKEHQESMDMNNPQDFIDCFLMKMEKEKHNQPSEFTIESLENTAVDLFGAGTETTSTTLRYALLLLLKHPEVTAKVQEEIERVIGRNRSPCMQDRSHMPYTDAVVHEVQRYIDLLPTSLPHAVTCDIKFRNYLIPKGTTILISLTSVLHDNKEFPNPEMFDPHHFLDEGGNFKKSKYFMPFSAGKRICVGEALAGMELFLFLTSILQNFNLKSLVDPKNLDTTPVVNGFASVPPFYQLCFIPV
Chain of CYP3A4 (P08684 whole entry): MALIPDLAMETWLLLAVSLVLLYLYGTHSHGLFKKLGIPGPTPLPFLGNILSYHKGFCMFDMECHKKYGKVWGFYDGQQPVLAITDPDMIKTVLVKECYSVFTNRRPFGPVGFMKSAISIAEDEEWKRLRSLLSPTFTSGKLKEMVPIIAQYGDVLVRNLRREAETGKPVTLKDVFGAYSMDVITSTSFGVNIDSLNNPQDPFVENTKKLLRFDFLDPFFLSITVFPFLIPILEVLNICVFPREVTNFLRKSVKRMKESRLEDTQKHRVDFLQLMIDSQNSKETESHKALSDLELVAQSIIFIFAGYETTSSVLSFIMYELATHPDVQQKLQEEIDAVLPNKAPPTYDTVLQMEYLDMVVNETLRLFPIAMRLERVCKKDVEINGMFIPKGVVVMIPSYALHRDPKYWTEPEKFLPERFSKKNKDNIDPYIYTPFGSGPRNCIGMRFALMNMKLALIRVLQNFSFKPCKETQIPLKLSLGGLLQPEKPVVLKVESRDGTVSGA
Chain of Voltage-gated inwardly rectifying potassium channel KCNH2 (Q12809 whole entry): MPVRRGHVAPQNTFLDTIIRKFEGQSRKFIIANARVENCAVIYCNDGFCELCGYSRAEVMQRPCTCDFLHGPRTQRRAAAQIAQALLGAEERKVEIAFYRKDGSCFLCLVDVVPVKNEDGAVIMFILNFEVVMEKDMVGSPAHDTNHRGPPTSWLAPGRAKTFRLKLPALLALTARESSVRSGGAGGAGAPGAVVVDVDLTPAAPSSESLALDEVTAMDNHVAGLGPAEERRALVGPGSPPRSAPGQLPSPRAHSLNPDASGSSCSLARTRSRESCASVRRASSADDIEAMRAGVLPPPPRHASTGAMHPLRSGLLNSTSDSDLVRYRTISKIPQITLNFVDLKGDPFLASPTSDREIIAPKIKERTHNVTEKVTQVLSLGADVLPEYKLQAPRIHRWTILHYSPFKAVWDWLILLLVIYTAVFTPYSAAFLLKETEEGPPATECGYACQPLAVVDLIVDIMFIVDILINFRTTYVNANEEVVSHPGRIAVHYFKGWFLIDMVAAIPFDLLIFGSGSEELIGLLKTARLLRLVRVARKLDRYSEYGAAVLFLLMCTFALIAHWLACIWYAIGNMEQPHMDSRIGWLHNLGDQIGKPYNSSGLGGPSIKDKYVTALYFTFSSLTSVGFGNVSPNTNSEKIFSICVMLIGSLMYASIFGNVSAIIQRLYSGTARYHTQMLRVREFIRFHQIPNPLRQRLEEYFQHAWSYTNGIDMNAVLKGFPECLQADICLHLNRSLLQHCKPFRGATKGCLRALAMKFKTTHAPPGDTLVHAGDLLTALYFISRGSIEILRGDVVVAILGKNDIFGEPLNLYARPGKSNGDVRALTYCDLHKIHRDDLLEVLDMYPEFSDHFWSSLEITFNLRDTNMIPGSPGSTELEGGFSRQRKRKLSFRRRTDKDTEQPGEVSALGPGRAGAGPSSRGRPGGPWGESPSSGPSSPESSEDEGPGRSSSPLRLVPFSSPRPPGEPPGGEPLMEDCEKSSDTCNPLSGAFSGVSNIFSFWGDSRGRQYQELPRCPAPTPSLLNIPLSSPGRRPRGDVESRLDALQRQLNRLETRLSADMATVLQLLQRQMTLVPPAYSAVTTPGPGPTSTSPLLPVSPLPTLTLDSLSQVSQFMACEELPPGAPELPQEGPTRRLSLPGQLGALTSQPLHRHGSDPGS

Take `Fc1ccc(C#Cc2ccc3ccccc3n2)nc1`: the results for the inhibition in data set [1] and in [2] were 33.9% and 63.3%, respectively.
For the compound `Clc1cccc2nc(C#Cc3ccccn3)ccc12`, the inhibition in [1] was 31%; in data set [2] it was 64.3%.
For `Fc1cnc(C#Cc2ccc3ccccc3n2)nc1`, the figures for the inhibition in data set [1] and in data set [2] were 16% and 15.6%, respectively.
For the compound `Fc1cccnc1C#Cc1ccc2ccccc2n1`, the inhibition in [1] was 31.3%; in [2] it was 55.2%.
With `COc1cccc(C#Cc2ccc3ccccc3n2)n1`, the inhibition in [1] stood at 16.6%; in data set [2], 48.6%.
Take `Brc1cccc2nc(C#Cc3ccccc3)ccc12`: the values for the inhibition in data set [1] and in data set [2] were 21.1% and 20.7%, respectively.
The corresponding values for `Cc1ccc(C#Cc2ccc3ccccc3n2)nc1` are 29% and 66.3%.
Take `COc1cccc2nc(C#Cc3ccccc3)ccc12`: the inhibition in [1] stood at 63.6%; in data set [2] it was 68%. Further, the activity at 10 µM is 55% on CYP2C9, above 99% at CYP2D6 and 50% at CYP3A4. For the same compound, the remaining at 0.5 h, 1 µM in [3] is below 1%.
Turning to `CC(C)(C)C(=O)Oc1cccc2nc(C#Cc3cccnc3)ccc12`, the figures for the inhibition in data set [1] and in data set [2] were 10.6% and 28.5%, respectively.
Take `Fc1cccc(C#Cc2ccc3ccccc3n2)n1`: the inhibition in data set [1] amounted to 29.6%; in data set [2], 46.9%.
In the case of `CC(C)(C)C(=O)Oc1cccc2nc(C#Cc3ccccc3)ccc12`, the inhibition in [1] turned out to be 24%; in data set [2], 23.8%.
As to `Cc1ccnc(C#Cc2ccc3ccccc3n2)c1`, the inhibition in [1] is 21.9%; in [2], 66.5%.
Take `Oc1cccc2nc(C#Cc3cccnc3)ccc12`: the inhibition in [1] came out at 25.2%; in data set [2], 17.6%.
In the case of `Cc1cccnc1C#Cc1ccc2ccccc2n1`, the inhibition in data set [1] worked out at 18.9%; in [2] it was 40.1%.
For the compound `C(#Cc1ccc2ccccc2n1)c1cccnc1`, the inhibition in data set [1] is 43.9%; in data set [2], 65.8%.
For `Oc1cccc2nc(C#Cc3ccccn3)ccc12`, the inhibition in data set [1] was determined as 17.4%; in data set [2] it was 22.1%.
Regarding `COc1cccc2nc(C#Cc3cccnc3)ccc12`, the inhibition in data set [1] and in [2] was 67.7% each time. The remaining at 0.5 h, 1 µM in data set [3] is below 1%.
In the case of `FC(F)(F)c1ccnc(C#Cc2ccc3ccccc3n2)n1`, the inhibition in data set [1] is 17.3%; in data set [2], 15.9%.
For `Brc1cccc2nc(C#Cc3cccnc3)ccc12`, the inhibition in data set [1] came out at 22%; in data set [2], 40.1%.
With `C(#Cc1ccc2ccccc2n1)c1ccccn1`, the Activity entry in the data set with Rattus norvegicus [4] and in the data set with Rattus norvegicus [6] was “Active” in each case. For the same compound, the inhibition was determined as 58.8% in data set [1] and 76.7% in [2]. Besides, the bioavailability in [5] came to 15.9%. Also, the half-life turned out to be 48.5 min in data set [7] and 58.2 min in data set [11]. The activity at 10 µM at CYP2C9 is above 99%; at CYP2D6, 98%; at CYP3A4 it was 77%. The compound also yielded a clearance in data set [8] of 84.9 mL/min/kg. The highest level in data set [9] (Cmax) was 430 ng/mL. In data set [3], the remaining at 0.5 h, 1 µM stood at 88%. Besides, the Tmax in [10] is 10 min. Moreover, in [12], the Vd was found to be 1.27 L/kg.
Turning to `NCC1(CC(=O)O)CCCCC1`, the Activity entry with Rattus norvegicus [4] and in the data set on Rattus norvegicus [6] was “Active” each time.
Turning to `C(#Cc1ccc2ccccc2n1)c1ccccc1`, the inhibition in data set [1] worked out at 35.9%; in [2], 67.7%.
For the compound `FC(F)(F)c1cccc(C#Cc2ccc3ccccc3n2)n1`, the figures for the inhibition in [1] and in data set [2] were 15.8% and 28.7%, respectively.
On to `FC(F)(F)c1cccnc1C#Cc1ccc2ccccc2n1`, for which the figures for the inhibition in data set [1] and in [2] were 9.49% and 16.4%, respectively.
In the case of `CCOc1cccc2nc(C#Cc3cccnc3)ccc12`, the values for the inhibition in data set [1] and in data set [2] were 47.2% and 66.6%, respectively.
`C(#Cc1ccc2ccccc2n1)c1cncnc1`: the inhibition was 13.6% in [1] and 22.4% in data set [2].
On to `C(#Cc1ncccn1)c1ccc2ccccc2n1`, for which the inhibition in [1] was 17.1%; in [2], 28.6%.
In the case of `N#Cc1cccc(C#Cc2ccc3ccccc3n2)n1`, the results for the inhibition in [1] and in [2] were 33% and 64.8%, respectively.
Regarding `Clc1cccc2nc(C#Cc3cccnc3)ccc12`, the inhibition was found to be 11.2% in data set [1] and 28.4% in data set [2].
For `Oc1cccc2nc(C#Cc3ccccc3)ccc12`, in that order: 18% and 24.3%.
For `FC(F)(F)c1ccc(C#Cc2ccc3ccccc3n2)nc1`, in that order: 13% and 50.7%.
Turning to `Brc1cccc2nc(C#Cc3ccccn3)ccc12`, the results for the IC50 in data set [13] and in data set [14] were 0.75 µM and 22.7 µM, respectively. For the same compound, the inhibition amounted to 56.7% in data set [1] and 77.5% in data set [2]. For the same compound, the activity at 10 µM on CYP2C9 is 52%; at CYP2D6, 78%; on CYP3A4, 56%. For the same compound, in [3], the remaining at 0.5 h, 1 µM came out at 98%.
With `N#Cc1ccnc(C#Cc2ccc3ccccc3n2)c1`, the inhibition in data set [1] was 35.2%; in data set [2] it was 76.1%.
Turning to `Clc1cccc2nc(C#Cc3ccccc3)ccc12`, the inhibition was 11.7% in data set [1] and 8.02% in data set [2].
For the compound `FC(F)(F)c1ccnc(C#Cc2ccc3ccccc3n2)c1`, the inhibition amounted to 23.3% in [1] and 58% in data set [2].
The corresponding values for `CC(C)(C)C(=O)Oc1cccc2nc(C#Cc3ccccn3)ccc12` are 17.1% and 62.4%.
